ChEMBL document CHEMBL1122118, “Novel opiates and antagonists. 4. 7-Alkanoylhydromorphones” (1982)
The source made the active and inactive calls. The calls are words filed in the database; no cut-off is given here.

Experiments:
[1] = species on record: Rattus norvegicus; test: Antagonistic activity was measured by Rat tail-flick morphine antagonist procedure; format: functional
In short: (§1)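 Rat tail-flick test: the compound's ability to block analgesia from a fixed challenge dose of morphine was scored across a dose-response.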

[2] = species on record: Mus musculus; test: Agonistic activity by mouse acetic acid writhing test.; format: functional
[3] = system: Rattus norvegicus; test: Antagonistic activity was measured by Rat tail-flick morphine antagonist procedure; IA is Inactive at highest dose tested (10 mg/Kg); format: functional, organism-based; in short: as §1
[4] = system: Mus musculus; test: Agonistic activity was measured by Mouse acetic acid writhing test; IA is Inactive at highest dose tested (10 mg/Kg); format: functional, organism-based
[5] = species on record: Rattus norvegicus; test: Antagonistic activity was measured by Rat tail-flick morphine antagonist procedure; unable to achieve satisfactory dose response; format: functional, organism-based; in short: as §1

Row | SMILES | AD50 [1] [mg/kg] | ED50 [2] [mg/kg] | further results
1 | CCCCC(=O)C1CC2C3Cc4ccc(O)c5c4C2(CCN3CC2CC2)C(O5)C1=O (stereo not drawn) | 3.3 | – | –
2 | CCC(=O)C1CC2C3Cc4ccc(OC)c5c4C2(CCN3CC2CC2)C(O5)C1=O (stereo not drawn) | 6.5 | > 10 | –
3 | CCCCCCC(=O)C1CC2C3Cc4ccc(OC)c5c4C2(CCN3CC2CC2)C(O5)C1=O.Cl (stereo not drawn) | >10 | > 10 | –
4 | CCCCC(=O)C1CC2C3Cc4ccc(OC)c5c4C2(CCN3CC2CC2)C(O5)C1=O (stereo not drawn) | – | > 10 | AD50 [3]: inactive
5 | CCC(=O)C1CC2C3Cc4ccc(O)c5c4C2(CCN3CC2CC2)C(O5)C1=O (stereo not drawn) | 0.52 | – | ED50 [4]: inactive
6 | CO[C@@]12CC[C@@]3(C[C@@H]1[C@](C)(O)C(C)(C)C)[C@H]1Cc4ccc(O)c5c4[C@@]3(CCN1CC1CC1)[C@H]2O5 [BUPRENORPHINE] | – | 0.13 | AD50 [5]: unable to achieve satisfactory dose response
7 | O=C(c1ccccc1)C1CC2C3Cc4ccc(O)c5c4C2(CCN3CC2CC2)C(O5)C1=O (stereo not drawn) | 0.24 | – | –
8 | CC(C)C(=O)C1CC2C3Cc4ccc(O)c5c4C2(CCN3CC2CC2)C(O5)C1=O (stereo not drawn) | 0.81 | – | –
9 | CCCCCC(=O)C1CC2C3Cc4ccc(OC)c5c4C2(CCN3C)C(O5)C1=O (stereo not drawn) | – | 4 | –
10 | CCCCCC(=O)C1CC2C3Cc4ccc(OC)c5c4C2(CCN3CC2CC2)C(O5)C1=O (stereo not drawn) | – | – | AD50 [3]: inactive
11 | COc1ccc2c3c1OC1C(=O)C(C(=O)c4ccc(F)cc4)CC4C(C2)N(CC2CC2)CCC314 (stereo not drawn) | >10 | – | ED50 [4]: inactive
12 | CCCC(=O)C1CC2C3Cc4ccc(OC)c5c4C2(CCN3C)C(O5)C1=O (stereo not drawn) | – | – | ED50 [4]: inactive
13 | CCCC(=O)C1CC2C3Cc4ccc(O)c5c4C2(CCN3CC2CC2)C(O5)C1=O (stereo not drawn) | 2.6 | – | –
14 | COc1ccc2c3c1O[C@H]1C(=O)CC[C@H]4[C@@H](C2)N(C)CC[C@]314 [HYDROCODONE] | – | 1.06 | –
15 | CN1CC[C@]23c4c5ccc(O)c4O[C@H]2[C@@H](O)C=C[C@H]3[C@H]1C5 [MORPHINE] | – | 0.79 | –
16 | CCCC(=O)C1CC2C3Cc4ccc(O)c5c4C2(CCN3C)C(O5)C1=O (stereo not drawn) | – | 5.2 | –
17 | CCCCCCC(=O)C1CC2C3Cc4ccc(O)c5c4C2(CCN3CC2CC2)C(O5)C1=O (stereo not drawn) | – | 0.4 | AD50 [3]: inactive
18 | O=C(c1ccc(F)cc1)C1CC2C3Cc4ccc(O)c5c4C2(CCN3CC2CC2)C(O5)C1=O (stereo not drawn) | ~10 | > 10 | –
19 | COc1ccc2c3c1OC1C(=O)C(C(=O)C(C)C)CC4C(C2)N(CC2CC2)CCC314 (stereo not drawn) | 2.8 | – | –
20 | CCCC(=O)C1CC2C3Cc4ccc(OC)c5c4C2(CCN3CC2CC2)C(O5)C1=O (stereo not drawn) | 8.1 | 2.8 | –
21 | COc1ccc2c3c1OC1C(=O)C(C(C)=O)CC4C(C2)N(CC2CC2)CCC314 (stereo not drawn) | >10 | > 10 | –
22 | COc1ccc2c3c1OC1C(=O)CCC4C(C2)N(CC2CC2)CCC314 (stereo not drawn) | 3.4 | 17 | –
23 | CCCCCC(=O)C1CC2C3Cc4ccc(O)c5c4C2(CCN3CC2CC2)C(O5)C1=O (stereo not drawn) | 22 | – | –
24 | CC(=O)C1CC2C3Cc4ccc(O)c5c4C2(CCN3CC2CC2)C(O5)C1=O (stereo not drawn) | 1.3 | 4 | –
25 | CC(C)(C)CC(=O)C1CC2C3Cc4ccc(O)c5c4C2(CCN3CC2CC2)C(O5)C1=O (stereo not drawn) | >10 | – | ED50 [4]: inactive
26 | CN1CC[C@]23c4c5ccc(O)c4O[C@H]2C(=O)CC[C@H]3[C@H]1C5 [HYDROMORPHONE] | – | 0.08 | –
27 | COc1ccc2c3c1OC1C(=O)C(C(C)=O)CC4C(C2)N(C)CCC314 (stereo not drawn) | – | 23.5 | –
28 | O=C1CCC2C3Cc4ccc(O)c5c4C2(CCN3CC2CC2)C1O5 (stereo not drawn) | 0.19 | 1.3 | –
29 | COc1ccc2c3c1OC1C(=O)C(C(=O)c4ccccc4)CC4C(C2)N(CC2CC2)CCC314 (stereo not drawn) | 8 | – | –
